# Experimental data as given in publication PMC4444071 (ACS infectious diseases, 2015).
# Where two headings read alike, the source gives them in different places.
# Columns and labels:
# HCV NS3h [1] = molecular target: T1, HCV NS3h (Hepatitis C virus genotype 1b, UniProt Q9WMX2); test: HCV NS3h-catalyzed ATP hydrolysis assay; format: biochemical; details: read-out: HCV ATPase IC50
# Summary of the method: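 HCV NS3h (4 nM) in 25 mM Tris pH 7.5, 1.25 mM MgCl2, 100 μM ATP, 15 μM poly(U) RNA (as nucleotide), 33 μg/mL BSA, 0.07% Tween 20, 0.3 mM DTT, 0.6% DMSO. Started with MgCl2; 30 min at 23 °C. Released phosphate read at 620 nm with Biomol Green. Scaled to 6.7 μM ATA (100%) and DMSO (0%). IC50 from variable-slope nonlinear fit.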
# DENV NS3h [2] = molecular target: T2, DENV NS3h (Dengue virus type 2, UniProt Q91H74); format: biochemical; details: read-out: DENV ATPase IC50; DENV NS3h-catalyzed ATP hydrolysis; 100 μM ATP, poly(U) RNA, pH 7.5
# DENV NS3h [3] = molecular target: T2, DENV NS3h; format: biochemical; details: for IC50: read-out: DENV RNA-helicase IC50, DENV NS3h RNA unwinding, 100 nM DENV helicase
# HCV NS3h [4] = molecular target: T1, HCV NS3h; details: read-out: HCV DNA-helicase IC50; HCV NS3h DNA unwinding; ref Li et al.[36]; cited from earlier work
# HCV NS3h [5] = molecular target: T1, HCV NS3h; test: HCV NS3h RNA unwinding assay; format: biochemical; details: read-out: HCV RNA-helicase IC50, values without asterisk
# [6] = tested on: West Nile virus (Kunjin subtype); test: West Nile virus; format: cell-based; details: 50 μM compound, BHK cells, 72 h
# [7] = tested on: herpes simplex virus helicase; details: read-out: helicase-catalyzed ATP hydrolysis IC50, cited from earlier work
# [8] = tested on: subgenomic DENV-2 replicon; test: DENV subgenomic replicon assay
# T1 sequence (Q9WMX2 1192-1657): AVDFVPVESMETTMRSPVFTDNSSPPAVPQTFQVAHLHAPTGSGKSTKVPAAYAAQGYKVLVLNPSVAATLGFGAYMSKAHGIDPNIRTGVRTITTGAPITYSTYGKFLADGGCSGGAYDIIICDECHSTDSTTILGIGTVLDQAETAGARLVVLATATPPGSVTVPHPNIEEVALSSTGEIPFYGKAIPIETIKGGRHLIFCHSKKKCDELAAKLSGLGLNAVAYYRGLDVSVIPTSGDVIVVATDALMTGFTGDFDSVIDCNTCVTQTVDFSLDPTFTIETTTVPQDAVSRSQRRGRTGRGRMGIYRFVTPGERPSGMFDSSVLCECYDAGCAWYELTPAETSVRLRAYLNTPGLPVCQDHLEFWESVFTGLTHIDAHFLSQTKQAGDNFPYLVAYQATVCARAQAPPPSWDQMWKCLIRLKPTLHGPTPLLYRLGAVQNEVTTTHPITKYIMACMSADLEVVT
# T2 sequence (Q91H74 1646-2093 limits assumed): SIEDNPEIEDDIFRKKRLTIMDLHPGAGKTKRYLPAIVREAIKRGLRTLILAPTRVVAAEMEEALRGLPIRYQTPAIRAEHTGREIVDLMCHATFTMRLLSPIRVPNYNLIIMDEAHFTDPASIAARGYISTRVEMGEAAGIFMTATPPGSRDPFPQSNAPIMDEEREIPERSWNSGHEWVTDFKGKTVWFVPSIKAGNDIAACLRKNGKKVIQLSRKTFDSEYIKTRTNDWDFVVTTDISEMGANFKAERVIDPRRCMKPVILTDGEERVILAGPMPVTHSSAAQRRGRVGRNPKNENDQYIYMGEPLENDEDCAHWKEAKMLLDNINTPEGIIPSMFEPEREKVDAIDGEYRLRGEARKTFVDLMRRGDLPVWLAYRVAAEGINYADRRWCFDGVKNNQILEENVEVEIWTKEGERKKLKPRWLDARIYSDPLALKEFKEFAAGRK
SMILES,IC50 (HCV NS3h [1]) [µM],IC50 (DENV NS3h [2]) [µM],IC50 (DENV NS3h [3]) [µM],IC50 (HCV NS3h [4]) [µM],IC50 (HCV NS3h [5]) [µM],other results
Cc1ccc(C(=O)Nc2ccc(-c3nc4ccc(-c5nc6ccc(C)c(S(=O)(=O)O)c6s5)cc4s3)cc2)cc1 [compound 7],61 ± 1,1.1 ± 0.2,4.3 ± 1.9,3.3 ± 0.3,3.9 ± 1,
Cc1ccc2nc(-c3ccc4nc(-c5ccc(NC(=O)c6cccc(C(F)(F)F)c6)cc5)sc4c3)sc2c1S(=O)(=O)O [compound 16],> 200,9.7 ± 3.1,,20 ± 12,22.4 ± 8,
Cc1cc(N2C(=O)C(O)=C(C(=O)c3ccc(C)o3)C2c2cc(Cl)cc(Cl)c2)no1 (stereo not drawn) [compound 25],,,,,,effect on West Nile virus plaque-forming units (in words) [6]: lowering plaque-forming units (pfu) to the greatest extent
Cc1ccc2nc(-c3ccc4nc(-c5ccc(NC(=O)c6ccccc6C(F)(F)F)cc5)sc4c3)sc2c1S(=O)(=O)O [compound 15],71 ± 23,5.4 ± 0.8,,14 ± 1,22.8 ± 5,
Cc1cccc(C)c1N(CC(=O)Nc1ccc(-c2ncon2)cc1)C(=O)C1CCS(=O)(=O)CC1 [amenamevir],,,,,,IC50 ([7]; HSV helicase): 0.078 µM
Cc1nc(N(C)C(=O)Cc2ccc(-c3ccccn3)cc2)sc1S(N)(=O)=O [BAY 57-1293],,,,,,IC50 ([7]; purified HSV helicase): 0.03 µM
Cc1ccc2nc(-c3ccc4nc(-c5ccc(NC(=O)c6cc(F)ccc6C(F)(F)F)cc5)sc4c3)sc2c1S(=O)(=O)O [compound 22],65 ± 10,7.2 ± 0.8,,19 ± 15,,
Cc1ccc2nc(-c3ccc4nc(-c5ccc(NC(=O)c6ccc(Cl)c(Cl)c6)cc5)sc4c3)sc2c1S(=O)(=O)O [compound 14],53 ± 3,2.7 ± 0.2,3.6 ± 0.9,3.7 ± 1,,
Cc1ccc2nc(-c3ccc4nc(-c5ccc(NC(=O)c6cccc(C(F)(F)F)c6F)cc5)sc4c3)sc2c1S(=O)(=O)O [compound 18],42 ± 14,4.3 ± 0.3,,9.2 ± 3,,
COc1ccc(C(=O)Nc2ccc(-c3nc4ccc(-c5nc6ccc(C)c(S(=O)(=O)O)c6s5)cc4s3)cc2)cc1 [compound 4],115 ± 14,3 ± 0.5,,10 ± 2.6,,
Cc1ccc2nc(-c3ccc4nc(-c5ccc(NC(=O)c6ccc(Cl)cc6)cc5)sc4c3)sc2c1S(=O)(=O)O [compound 6],53 ± 4,1.4 ± 0.2,5.6 ± 1.2,3.4 ± 0.3,3.3 ± 1,
COC(=O)c1ccc(C(=O)Nc2ccc(-c3nc4ccc(-c5nc6ccc(C)c(S(=O)(=O)O)c6s5)cc4s3)cc2)cc1.N [compound 5],> 200,0.4 ± 0.1,7.9 ± 2.5,9.7 ± 4.6,,"times more compound needed to inhibit RNA unwinding than ATP hydrolysis (DENV NS3h [3]; DENV NS3h, unwinding vs ATPase): About 20 times"
Cc1ccc2nc(-c3ccc4nc(-c5ccc(NC(=O)c6c(F)cccc6C(F)(F)F)cc5)sc4c3)sc2c1S(=O)(=O)O [compound 17],93 ± 16,,,17 ± 6,32.5 ± 7,
Cc1ccc2nc(-c3ccc4nc(-c5ccc(NC(=O)c6ccc(C(F)(F)F)c(F)c6)cc5)sc4c3)sc2c1S(=O)(=O)O [compound 19],55 ± 42,3.5 ± 1.1,,17 ± 7,5.4 ± 2,
Cc1ccc2nc(-c3ccc4nc(-c5ccc(NC(=O)c6cccc(Cl)c6)cc5)sc4c3)sc2c1S(=O)(=O)O [compound 13],24 ± 5,4 ± 0.8,5.1 ± 0.9,2.6 ± 1,5.9 ± 2,
Cc1ccc2nc(-c3ccc4nc(-c5ccc(NC(=O)c6ccc7nc(-c8ccc(N)cc8)sc7c6)cc5)sc4c3)sc2c1S(=O)(=O)O.N [compound 24],,0.5 ± 0.1,1.5 ± 0.2,,2 ± 0.7,"TI (CC50/replicon EC50) ([8]; BHK cell viability CC50 / replicon EC50): 17; inhibition of DENV replicon (in words) ([8]; concentration-response): reduced replication of a subgenomic DENV replicon in cells in a concentration-dependent manner; inhibition of replicon content in concentration-response assays ([8]; eight-point two-fold dilution series starting at 100 μM): more than 90%; EC50 ([8]; read-out: replicon EC50, BHK cell DENV replicon content, 72 h): 7.1 ± 3 µM"
Cc1ccc2nc(-c3ccc4nc(-c5ccc(NC(=O)c6ccc(NC(=O)OCC7c8ccccc8-c8ccccc87)cc6)cc5)sc4c3)sc2c1S(=O)(=O)O [compound 12],39 ± 31,1.3 ± 0.3,3.5 ± 1.7,5.4 ± 1,2.8 ± 1,
Cc1ccc2nc(-c3ccc4nc(-c5ccc(NC(=O)c6ccc(Br)cc6)cc5)sc4c3)sc2c1S(=O)(=O)O [compound 11],21 ± 6,1.1 ± 0.1,5 ± 1.2,5.2 ± 4,,
Cc1ccc2nc(-c3ccc4nc(-c5ccc(NC(=O)c6cc(C(F)(F)F)cc(C(F)(F)F)c6)cc5)sc4c3)sc2c1S(=O)(=O)O.N [compound 20],> 200,63 ± 20,7.7 ± 1.8,,,"times less compound needed to inhibit RNA unwinding than ATP hydrolysis (DENV NS3h [3]; DENV NS3h, unwinding vs ATPase): about 8 times"
Cc1ccc2nc(-c3ccc4nc(-c5ccc(NC(=O)c6ccc(F)cc6)cc5)sc4c3)sc2c1S(=O)(=O)O [compound 3],32 ± 7,3 ± 0.4,6.6 ± 0.9,5.2 ± 0.6,,
Cc1ccc2nc(-c3ccc4nc(-c5ccc(NC(=O)c6cc(C(F)(F)F)ccc6F)cc5)sc4c3)sc2c1S(=O)(=O)O [compound 21],16 ± 2,3.8 ± 0.2,5.4 ± 1.3,6.4 ± 2,7.5 ± 2,
Cc1ccc2nc(-c3ccc4nc(-c5ccc(NC(=O)c6ccc(N)cc6)cc5)sc4c3)sc2c1S(=O)(=O)O [compound 2],58 ± 10,2.8 ± 0.6,7.6 ± 1.6,10 ± 2.4,,
Cc1ccc2nc(-c3ccc4nc(-c5ccc(NC(=O)c6ccccc6)cc5)sc4c3)sc2c1S(=O)(=O)O [compound 1],69 ± 6,5.3 ± 1.2,,11 ± 1.5,8.5 ± 2,
Cc1ccc2nc(-c3ccc4nc(-c5ccc(NC(=O)c6cc(F)cc(C(F)(F)F)c6)cc5)sc4c3)sc2c1S(=O)(=O)O [compound 23],> 200,11 ± 5.7,,28 ± 7,9.8 ± 3,
Cc1ccc2nc(-c3ccc4nc(-c5ccc(NC(=O)c6ccc(C(C)(C)C)cc6)cc5)sc4c3)sc2c1S(=O)(=O)O [compound 9],> 200,4 ± 0.5,10 ± 3.4,8.2 ± 1,,
Cc1ccc2nc(-c3ccc4nc(-c5ccc(NC(=O)c6ccc(C(F)(F)F)cc6)cc5)sc4c3)sc2c1S(=O)(=O)O [compound 8],111 ± 60,1.2 ± 0.2,5.2 ± 0.6,1.8 ± 0.4,2.8 ± 2,
Cc1ccc2nc(-c3ccc4nc(-c5ccc(NC(=O)c6ccc(N(C)C)cc6)cc5)sc4c3)sc2c1S(=O)(=O)O [compound 10],> 200,3.4 ± 0.3,,11 ± 6.7,8.6 ± 2,
